CR mimetic SO: yeast age-related superoxide inhibition as caloric restriction mimetic; S. cerevisiae aged cells, superoxide DHE fluorescence; stronger effect = lower value; hit rate 0.18% among 330,000; superoxide response (% of plate mean), % at 10 µM;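 active means superoxide response under a set limit, about three screen SD below normal, cut at about 65% in these data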;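 further: yeast aged for seven days with compound at 30 °C before DHE staining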
UCH37 inh: blocks the human deubiquitinase UCH37; AID 588478; inhibition, % (test concentration not listed); purified proteasome/UCH37, Ub-AMC cleavage fluorescence; hit rate 0.33% among 330,000;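 active means mean inhibition over replicate wells above about 20%, limit read from the data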
Target sequence (Q9Y5K5 whole entry, looked up): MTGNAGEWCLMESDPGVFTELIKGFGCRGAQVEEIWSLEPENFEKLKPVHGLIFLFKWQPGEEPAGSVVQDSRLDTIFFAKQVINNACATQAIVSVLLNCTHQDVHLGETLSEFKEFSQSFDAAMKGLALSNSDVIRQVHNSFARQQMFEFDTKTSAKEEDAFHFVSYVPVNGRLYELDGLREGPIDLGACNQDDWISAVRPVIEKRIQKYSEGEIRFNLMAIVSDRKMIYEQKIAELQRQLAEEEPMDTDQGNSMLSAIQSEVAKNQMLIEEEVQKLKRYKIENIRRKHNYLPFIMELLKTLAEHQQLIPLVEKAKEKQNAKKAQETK
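assay system = human UCH37 enzyme supplied as purified proteasome complex | amount = proteasome at 0.15 nM in the dispensed enzyme solution | schedule = 30 min compound-proteasome preincubation then 25 min substrate reaction, room temperature | measured by = fluorescence, ex 355 nm, em 460 nm | benchmarks = no-proteasome wells (full inhibition) and compound-free wells (no inhibition)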
MIN6 prolif: MIN6 beta-cell proliferation induction; MIN6 cells proliferation, ATPlite luminescence, 48 h; cells starved in 0.2% serum; 100% = growth in 10% serum; proliferation, % at 10 µM; hit rate 0.29% among 330,000; AID 2380;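 active means compounds whose signal lies at least 3.5 SD above the mean of all wells on their plate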
NR1D1 modulator: Rev-erb alpha (human) modulation; hit rate 0.79% among 370,000; activity, % at 10 µM; Rev-erbα–FITC-DNA binding, fluorescence polarization, 90 min;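 active means activity above about 14%, limit read from the data; passing the limit was not always enough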
PG9 binder: binds the HIV-1 gp120 antibody PG9; TR-FRET gp120-PG9 antibody binding; hit rate 0.43% among 360,000; inhibition, % at 6.7 µM; in the data active means inhibition above about 8.5%
Rce1 inhib: blocks yeast Ras-converting enzyme. yeast membranes, quenched prenylated peptide cleavage fluorescence. calls only. hit rate 0.27% among 290,000. AID 2563;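 active means fall in fluorescence gain of 50% or more versus controls, with final raw signal at or below 3038400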
Target sequence (Q03530 whole entry, looked up): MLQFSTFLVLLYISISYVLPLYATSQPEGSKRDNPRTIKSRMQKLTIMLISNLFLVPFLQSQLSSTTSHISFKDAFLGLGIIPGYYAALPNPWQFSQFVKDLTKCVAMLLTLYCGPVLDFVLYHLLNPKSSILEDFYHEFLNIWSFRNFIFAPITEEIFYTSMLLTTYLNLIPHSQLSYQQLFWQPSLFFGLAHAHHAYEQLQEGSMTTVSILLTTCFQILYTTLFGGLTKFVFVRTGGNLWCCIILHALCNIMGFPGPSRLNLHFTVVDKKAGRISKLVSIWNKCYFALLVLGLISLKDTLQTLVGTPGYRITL
A number is an active result; – = inactive; · = no result shown; + = active, no number. Shown are actives, neighbours in structure and some others; about 1.9% of the full set was active somewhere.

SMILES	CR mimetic SO	UCH37 inh	MIN6 prolif	NR1D1 modulator	PG9 binder	Rce1 inhib
CCCOc1c(Cl)cc(C=NO)cc1OCC	·	–	·	·	·	·
Nc1c(N2CCOCC2)cc(Cl)c2nonc12	–	–	–	–	–	–
Nc1ccc(N2CCCCC2)c2nonc12	–	21	–	–	–	–
CCCCCCCCCCS(=O)(=O)NN=Cc1ccccc1OC	·	–	·	·	·	·
O=C(/C=C/c1cn(-c2ccccc2)nc1-c1ccccc1)Nc1ccc(C(=O)O)cc1	–	–	–	–	–	–
CCC(C)C(NC(=O)c1ccccc1NC(=O)c1ccc(OC)cc1)C(=O)NCc1ccco1 (centres undefined)	–	–	–	–	–	–
O=C(Nc1ccc(OCc2ccccc2)cc1)c1ccccc1	–	–	–	–	–	–
O=C(NN=C(CC(=O)c1cccs1)C(F)(F)F)c1cccnc1	·	–	·	·	·	·
COc1ccc2c(c1)c(C(=O)NN=Cc1cn(C)c3ccccc13)c(C)n2C	·	–	·	·	·	·
Cc1cc2cc(C#N)c(NCCNC(=S)NCCCN3CCOCC3)nc2cc1C	–	–	–	–	–	+
COc1ccc(NC(=O)c2cc3cccc(OC)c3oc2=Nc2ccc(C(=O)O)cc2)cc1OC	·	24.2	·	·	–	–
Cc1ccc(C(=O)NN=C/C=C/c2ccccc2)o1	·	21	·	·	·	·
O=C(CSc1nc(-c2ccccc2)nc2ccccc12)Nc1nccs1	–	–	–	–	29	–
C/C(CC(=O)Nc1ccc(F)cc1)=N\NC(=O)Cc1csc(N)n1	64	·	–	–	–	–
COc1ccc(C=NNC(=O)CNc2ccc(Br)cc2)c(C(=O)O)c1OC	·	–	·	·	·	·
Cc1ccc(C(=O)N/C(=C/c2ccco2)C(=O)Nc2cccc(C(=O)O)c2)cc1	–	–	–	–	–	+
COC(=O)Cc1c(C)c2ccc(OCc3nn[nH]n3)c(C)c2oc1=O	–	–	–	–	–	+
NC(=S)NN=Cc1ccc(-c2ccc(Cl)c(Cl)c2)o1	·	–	·	·	·	·
CCOC(=O)c1csc(NN=C2CCCc3ccccc32)n1	·	–	·	·	·	·
COc1ccc(Cc2nc3ccc(C(=O)N4CCCC4)cc3o2)cc1	–	–	–	–	–	+
O=[N+]([O-])c1cc(S(=O)(=O)N2CCCC2)ccc1NN=C1CCCCC1	–	–	–	–	–	+
COc1ccc(C(=O)C[n+]2ccc(N(C)C)cc2)cc1	–	–	–	–	–	–
CN(c1ccc(OCC(=O)Nc2cc(Cl)ccc2C(=O)O)cc1)S(=O)(=O)c1ccc(F)cc1	59.2	–	–	–	–	·
CCCc1nc(-c2cc3ccc(C)cc3[nH]c2=O)no1	–	–	–	–	–	–
NC(=O)[C@H]1CC2(CC(c3cccc(NC(=O)COc4ccc(Cl)cc4)c3)=NO2)CN1C(=O)C(c1ccccc1)c1ccccc1 (some centres undefined)	–	–	–	–	–	+
SMILES	CR mimetic SO	UCH37 inh	MIN6 prolif	NR1D1 modulator	PG9 binder	Rce1 inhib
CCOC(=O)C1=c2c(=Cc3ccncc3)c(N)c(C(=O)OC)n2C(=O)C(c2ccncc2)S1 (centres undefined)	·	–	·	·	·	·
O=[N+]([O-])c1cc(C=NNc2nc(N3CCOCC3)nc(N3CCOCC3)n2)ccc1Cl	·	–	·	·	·	·
CCOc1ccc(-n2ccnc(SCC(=O)NC3CCCC3)c2=O)cc1	–	–	–	–	–	+
Cc1ccsc1C=NNC(=O)C1CC(=O)N(c2ccccc2)C1 (centres undefined)	·	–	·	·	·	·
Cc1cc(=O)[nH]c(NN=Cc2c(C)oc3ccccc23)n1	·	–	·	·	·	·
O=C(CSc1n[nH]c(-c2cccs2)n1)NCc1ccc2c(c1)OCO2	–	–	–	–	–	–
NS(=O)(=O)c1ccc(NC(=O)/C=C/c2cn(-c3ccccc3)nc2-c2cccc(Cl)c2)cc1	–	–	–	–	–	+
CC(C)N=C(N)/N=C(\N)Nc1ccc(Cl)cc1	·	·	·	–	·	·
O=C(Nc1ccccc1)n1ccc(-c2ccc(-n3ccnc3)cc2)n1	–	·	–	–	–	+
CCOC(=O)NN=C(C)c1ccccc1OC(F)F	·	–	·	·	·	·
COc1ccccc1C(=O)NC(CCSC)C(=O)NNC(=O)c1ccccc1O (centres undefined)	64.3	–	–	–	–	·
CCn1c2ccccc2c2cc(/C=N/NC(=O)c3ccc(O)cc3)ccc21	–	·	–	–	–	+
CC(=NNC(N)=S)C1(C)CCCCC1	·	–	·	·	·	·
CCn1c(SCC(=O)NCCOc2ccccc2)nc2ccccc2c1=O	–	28	–	–	–	–
CC1CCN(c2oc(-c3ccc(F)cc3)nc2C#N)CC1	–	–	–	–	–	+
Oc1ccc(C=NN2CCOCC2)c(O)c1O	·	–	·	·	·	·
O=C(NN=C(c1ccccc1)c1cccnc1)C(O)(c1ccccc1)c1ccccc1	·	–	·	·	·	·
O=C(N/N=C/c1cn(Cc2ccccc2)c2ccccc12)c1cc(O)cc(O)c1	–	·	–	–	–	+
N#C/C(=C/c1ccc(-c2cc(C(=O)O)cc(C(=O)O)c2)o1)c1nc2ccccc2s1	–	27.6	–	·	·	–
CCn1c2ccccc2c2cc(/C=N/NC(=O)c3cc(O)cc(O)c3)ccc21	–	·	–	–	–	+
CC(=NCCc1c(C)[nH]c2ccc(OC(F)(F)F)cc12)C1=C(O)CC(c2ccccc2)CC1=O (centres undefined)	65	–	–	–	–	–
Cc1nc(-c2ccc(Cl)cc2)sc1C1(C)CC(c2ccccc2Br)=NO1 (centres undefined)	·	–	–	–	–	+
C(=NN1CCN(c2ccccn2)CC1)c1ccco1	·	–	·	·	·	·
O=C(NCCCN1CCOCC1)C(=O)NN=Cc1ccccc1Cl	·	–	·	·	·	·
Cc1c(OCc2ccc([N+](=O)[O-])cc2)ccc2c3c(c(=O)oc12)CCC3	–	–	0.0	–	–	–
SMILES	CR mimetic SO	UCH37 inh	MIN6 prolif	NR1D1 modulator	PG9 binder	Rce1 inhib
CNc1nc2cc([N+](=O)[O-])c([N+](=O)[O-])cc2nc1NC	–	41	·	–	–	–
Cc1c(N=C2C=C(Br)C(=O)C(Br)=C2)c(=O)n(-c2ccccc2)n1C	·	–	–	–	–	·
O=C1CCCC(O)=C1N=Nc1ccc2c(c1)OCO2	–	20.2	–	–	–	–
COc1ccc(-c2c(-c3ccsc3)oc3ccc(N4CCOCC4)cc23)cn1	·	–	–	–	–	+
C/C(=N\NC(=O)COc1ccc(C#N)cc1)c1ccccc1OC(F)F	–	·	6.9	–	–	–
COc1ccc(S(=O)(=O)N2CCC(C(=O)NCCC3=CCCCC3)CC2)cc1C	–	22.1	–	–	–	–

Source: PubChem BioAssay (several laboratories)
